HCV NS3 hel inh: inhibitors of HCV NS3 helicase, primary screen, biochemical, Cy5 molecular beacon fluorescence; inhibition, % at 10.9 µM; Hepatitis C virus NS3 helicase; NS3 helicase DNA unwinding; actives 0.56% (n = 290,000);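 active = inhibition above the mean of all tested compounds plus 3 SD, set per campaign, cut at about 35% in these data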
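Assay system: hepatitis C virus NS3 helicase domain fragment enzyme. Also added: annealed dual-labelled DNA beacon duplex, ATP-started. Timing: 1 h reaction at 25 °C, ATP-initiated. Technique: Cy5 fluorescence at 0 and 60 min, beacon hairpin quenching. Evaluation: % inhibition of unwinding. Replication: one well per compound.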
SUMO HTRF inh: inhibitors of in vitro SUMOylation cascade, primary screen, biochemical, HTRF, uHTS. HTRF SUMOylation assay, SAE1/SAE2 + UBC9. inhibition, % at 35 µM. actives 0.36% (n = 290,000). AID 2006, 2009; in the data active = inhibition above about 50%, passing the limit was not always enough
Target sequence (P63279 whole entry, looked up): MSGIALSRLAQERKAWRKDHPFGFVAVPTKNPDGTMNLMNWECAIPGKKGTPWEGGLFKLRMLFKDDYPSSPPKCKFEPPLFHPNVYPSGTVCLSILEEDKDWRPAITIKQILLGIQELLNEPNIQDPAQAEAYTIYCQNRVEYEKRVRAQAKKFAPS
IMP-1 inhibitor: IMP-1 metallo-beta-lactamase inhibitors, primary screen, biochemical, epi-absorbance readout, Pseudomonas aeruginosa enzyme; inhibition, % at 5.6 µM; AID 1556, 2009; purified IMP-1, nitrocefin hydrolysis, epi-absorbance fluorescence; metallo-beta-lactamase IMP-1 (Pseudomonas aeruginosa); actives 0.45% (n = 290,000);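 active = inhibition above the mean plus 3 SD of all compounds in the same screening run, cut at about 4.5% in these data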
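System: Purified IMP-1 | Read-out basis: Percent enzyme inhibition | Controls: IMP-1 with DMSO as 0%, enzyme-free DMSO as 100% | Replicates: One well per compound | Doses: 5.6 µM nominal single concentration | Detection: Epi-absorbance fluorescence, 480 nm excitation, 530 nm emission | Incubation: 25 °C, 15 min preincubation, 25 min reaction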
DNA FID counter: compounds displacing fluorescent DNA intercalator, primary screen, artefact control for HCV NS3 helicase inhibitor project, biochemical, FID fluorescence | AID 1845, 2009 | DNA fluorescent intercalator displacement | actives 0.17% (n = 290,000) | inhibition, % at 7.9 µM; in the data active = inhibition above about 37%;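 note: higher means more ethidium bromide displaced from hairpin DNA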
VIM-2 inhibitor: VIM-2 metallo-beta-lactamase inhibitors, primary screen, biochemical, epi-absorbance readout, Pseudomonas aeruginosa enzyme; purified VIM-2, nitrocefin hydrolysis, epi-absorbance fluorescence; inhibition, % at 5.6 µM; actives 0.89% (n = 290,000); AID 1527, 2009;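 active = inhibition above the mean of all tested compounds plus 3 SD, cutoff set per screening run, cut at about 7.5% in these data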;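 note: red hydrolysis product quenches plate fluorescence so inhibitors raise well fluorescence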
Large screens that a line does not name were inactive. Compounds with a hit are over-represented: about 2.1% of the library has one in this group of screens.

CCOc1cc(CNC2CCCC2)cc(Cl)c1OCc1ccccc1	DNA FID counter 38.6
Cc1oc2c(CN3CCC(C)CC3)c(O)ccc2c(=O)c1-c1ccccc1	none
Cc1ccc2c(c1)N(C(=O)CCC(=O)NCc1cccnc1)CC(C)O2 (stereo not given)	none
CCCc1cc(=O)oc2c(C)c(OCC(=O)NCCCN3CCOCC3)ccc12	none
CC1(C)CC(NCCN2CCN(C3=CC(=C(C#N)C#N)CC(C)(C)C3)CC2)=CC(=C(C#N)C#N)C1	none
Cc1ccc(C(=O)O)cc1N1C(=O)c2cccc3c([N+](=O)[O-])ccc(c23)C1=O	IMP-1 inhibitor 6.1
O=C(NCC(=O)N1CCc2ccccc2C1)c1ccccc1Cl	none
Clc1ccc(-c2nnc3sc(-c4ccccn4)nn23)cc1	none
COc1ccc2nc(Nc3nc(CSc4nnnn4-c4ccccc4)cc(=O)[nH]3)nc(C)c2c1	IMP-1 inhibitor 4.9
CCn1c(SCc2ccccc2)nc2cc(S(N)(=O)=O)ccc21	none
Cc1cc(C)c2oc(=O)cc(CN3CCCCC3)c2c1	none
COc1ccc(-c2cc(C(=O)Nc3cc(Cl)ccc3O)no2)cc1	IMP-1 inhibitor 24.9
CC1Cc2ccccc2N1Cc1cccc([N+](=O)[O-])c1 (stereo not given)	none
CCOc1ccc(Nc2ccnc3cc(Cl)ccc23)cc1	none
CCOC(=O)c1cc(NC(=O)CNCC(c2ccccc2)N(C)C)cc(C(=O)OCC)c1 (stereo not given)	DNA FID counter 38
CC(=O)c1c(C)n(-c2ccc(Br)cc2)c2ccc(O)cc12	none
Cc1ccc(/C=N/n2c(C)nc3ccccc3c2=O)s1	none
O=C(NCCc1ccccc1)c1ccc2c(=O)[nH]c3c(C(=O)NCC4CCCO4)sc(=S)n3c2c1 (stereo not given)	DNA FID counter 48.7
O=C(c1ccc(Cl)cc1)N1N=CCC1(O)c1ccc(Cl)cc1 (stereo not given)	none
O=C(NNc1cc(N2CCOCC2)nc(N2CCOCC2)n1)c1ccc(Cl)cc1Cl	SUMO HTRF inh 86
CC(=O)NNc1cc(N2CCOCC2)nc(N2CCOCC2)n1	none
COc1ccc(N2CCN(CCNC(=O)Nc3ccc(C)cc3Cl)CC2)cc1	none
CCCn1c(C)nc2c(c1=O)c1nc3ccccc3nc1n2CCc1ccccc1	none (no result: SUMO HTRF inh)
CCC(C)c1c(O)nc(SCC(=O)c2ccccc2)[nH]c1=O (stereo not given)	IMP-1 inhibitor 4.7
COc1cccc(CNC(=O)Cn2ccc3cc(S(=O)(=O)N4CCCCCC4)ccc32)c1	none
N=c1c(S(=O)(=O)c2ccc(Br)cc2)cc2c(=O)n3ccccc3nc2n1Cc1ccco1	none (no result: SUMO HTRF inh)
CCO[C@@H]1OC(C(=O)N2CCN(Cc3ccccc3)CC2)=C[C@H](c2coc3ccccc3c2=O)[C@H]1CCCO	none
CC(C)n1c(-c2ccc(C(C)(C)C)cc2)n[nH]c1=S	none
Cc1ccsc1C(=O)NC(C)c1ccccc1 (stereo not given)	none
COc1ccc2cc3cc(C(=O)NCCCN4CCC(C)CC4)oc3nc2c1	VIM-2 inhibitor 9.9
COc1cc([N+](=O)[O-])ccc1NC(=O)NCC1CCN(Cc2ccc(Cl)cc2)CC1	none
COc1ccc(-c2nc(C(=O)NCCCN3CCOCC3)cc3c2[nH]c2ccccc23)cc1OC	VIM-2 inhibitor 12
Oc1ccc(-c2n[nH]c(=S)n2Cc2ccccc2)cc1	VIM-2 inhibitor 10.9
Cc1ccc(CC2CC(=O)N(c3nc4ccccc4n3C)C2=O)cc1 (stereo not given)	IMP-1 inhibitor 14
Cc1cc(C)c2c(N)c3cccc(C)c3nc2n1	VIM-2 inhibitor 18
O=C1c2cccc3cc([N+](=O)[O-])cc(c23)C(=O)N1CCN1CCCC1	DNA FID counter 71.6
COc1ccc(-c2[nH]ncc2CN(C)Cc2nonc2C)c(OC)c1	none
CCOC(=O)c1c(C)nc(C)c2c(=O)oc3ccccc3c12	none
CCCN1C(=O)C(NC(C)=O)c2ccccc21 (stereo not given)	none
CC1=CC(C)C(C(=O)O)C(C(=O)N2CCN(C)CC2)C1 (stereo not given)	VIM-2 inhibitor 9.3
Cc1ccc(CNC(=O)CCSCc2ccccc2F)cc1	none
Cc1c(Br)c([N+](=O)[O-])nn1CC(=O)Nc1ccc2nc3n(c(=O)c2c1)CCCC3	DNA FID counter 64
COCCn1c(SCC(=O)N2CCCC2)nc2c([nH]c3ccccc32)c1=O	none
COCCN1C(=O)/C(=C/c2ccc(N3CCCC3)cc2)SC1=S	IMP-1 inhibitor 4.5
O=C(Cn1c(=O)c2cccn2c2cccnc21)N1CCN(c2ccc(Cl)cc2)CC1	none
Cc1cccc(-c2nc(NCCCN3CCOCC3)c3ccccc3n2)c1	DNA FID counter 53, VIM-2 inhibitor 7.7
C=CCN1C(=O)C(CC(=O)NCC)SC1=Nc1ccccc1CC (stereo not given)	none
O=C(O)C1CSC2c3ccccc3C(=O)N12 (stereo not given)	IMP-1 inhibitor 10.5
CCN1CCN(CCCNC(=O)c2cc3cc4ccc(OC)cc4nc3o2)CC1	none
CC12CCC(=O)N1C(C(=O)Nc1nc3c(F)cc(F)cc3s1)CS2 (stereo not given)	IMP-1 inhibitor 11
CC1=C(C(=O)OC(C)C)C(c2ccc(C)o2)C(C(=O)OC(C)C)=C(C)N1	none
Cc1cc(=O)[nH]c(-n2[nH]c3c(c2=O)CCCC3)n1	IMP-1 inhibitor 14.2
Cc1ccnc2nc(C(=O)Nc3nc4ccccc4s3)nn12	IMP-1 inhibitor 5.0
COC(=O)COc1ccc(C2Nc3c(Cl)ccc(C(=O)O)c3C3C=CCC32)cc1 (stereo not given)	IMP-1 inhibitor 12
O=C1CCN(S(=O)(=O)c2ccccc2)N1	VIM-2 inhibitor 9.7
Cc1ccc(C(C[N+](=O)[O-])c2c(C)[nH]n(-c3ccccc3)c2=O)cc1 (stereo not given)	SUMO HTRF inh 71
Cc1cc(=O)oc2c(C)c(OCC(=O)NCCCN3CCCC3=O)ccc12	none
O=C(O)CC12CSc3[nH]c(=O)sc3C1c1ccccc1OC2=O (stereo not given)	IMP-1 inhibitor 6.4
COc1ccc(S(=O)(=O)N2CCOC2CNC(=O)C(=O)NCCN2CCOCC2)cc1C (stereo not given)	none
Cn1nc(-c2ccccc2)cc1NS(=O)(=O)c1ccc(C#N)cc1	none
Cc1cccc(CC2CC(=O)N(c3nc4ccccc4s3)C2=O)c1 (stereo not given)	IMP-1 inhibitor 8.6
O=C(N[C@@H]1CCC(=O)N(CC[C@H](Oc2ccccc2)c2ccccc2)CC1)OCc1ccccc1	none
Cc1[nH]n(-c2ccccc2)c(=O)c1C(C[N+](=O)[O-])c1ccc(F)cc1 (stereo not given)	SUMO HTRF inh 88
O=C(Nc1ccc(-c2nc3ccccc3[nH]2)cc1)c1cccc(N2C(=O)CCC2=O)c1	SUMO HTRF inh 65
O=C(Nc1cc(Cl)ccc1C(=O)O)c1ccc(CN2C(=O)c3ccccc3C2=O)cc1	DNA FID counter 39.5 (no result: SUMO HTRF inh)
C=CCOc1ccccc1/C=c1\sc2nc(=O)c(C)nn2c1=O	IMP-1 inhibitor 9.2

Bioassay records deposited in PubChem BioAssay by several laboratories.
